The record followed here is ChEMBL document CHEMBL1130129, “Immunologically specific activation of a cephalosporin derivative of mitomycin C by monoclonal antibody beta-lactamase conjugates” (J Med Chem, 1997).

Substrate in series [1]: O=C(Cc1ccccc1)N[C@@H]1C(=O)N2C(C(=O)O)=C(COC(=O)Nc3ccc(N(CCCl)CCCl)cc3)CS[C@H]12
As to the kind of experiment: (§1) Determination of kinetic constant (Km) for hydrolysis by beta-lactamase from Enterobacter cloacae 99. The procedure, abridged: (§2)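 Purified E. cloacae β-lactamase (0.1 µg/mL) added to prodrug in PBS pH 7.2 containing 12.5 µg/mL bovine serum albumin, 23 °C; β-lactam hydrolysis followed by loss of absorbance at 260 nm. Initial velocities taken from linear portions of absorbance-time plots and used to derive kinetic constants.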

Substrate in series [2]: O=C(O)CCCC(=O)N[C@@H]1C(=O)N2C(C(=O)O)=C(COC(=O)Nc3ccc(N(CCCl)CCCl)cc3)CS[C@H]12
The description is as §1. The procedure, abridged:
as §2

Substrate in series [3]: CO[C@@]12[C@H](COC(N)=O)C3=C(C(=O)C(C)=C(NCC4=C(C(=O)O)N5C(=O)[C@@H](NC(=O)Cc6ccccc6)[C@H]5SC4)C3=O)N1C[C@@H]1N[C@@H]12
Described as §1. In a few lines:
as §2

Substrate in series [4]: CO[C@@]12[C@H](COC(N)=O)C3=C(C(=O)C(C)=C(NCC4=C(C(=O)O)N5C(=O)[C@@H](NC(=O)CCCC(=O)O)[C@H]5SC4)C3=O)N1C[C@@H]1N[C@@H]12
The series is described as §1. The procedure, abridged:
as §2

B1: Beta-lactamase (Enterobacter cloacae), P05364 (protein)
chain: MMRKSLCCALLLGISCSALATPVSEKQLAEVVANTITPLMKAQSVPGMAVAVIYQGKPHYYTFGKADIAANKPVTPQTLFELGSISKTFTGVLGGDAIARGEISLDDAVTRYWPQLTGKQWQGIRMLDLATYTAGGLPLQVPDEVTDNASLLRFYQNWQPQWKPGTTRLYANASIGLFGALAVKPSGMPYEQAMTTRVLKPLKLDHTWINVPKAEEAHYAWGYRDGKAVRVSPGMLDAQAYGVKTNVQDMANWVMANMAPENVADASLKQGIALAQSRYWRIGSMYQGLGWEMLNWPVEANTVVEGSDSKVALAPLPVAEVNPPAPPVKASWVHKTGSTGGFGSYVAFIPEKQIGIVMLANTSYPNPARVEAAYHILEALQ
As a reminder, the Km is the concentration of substrate that gives half-maximal velocity. Take B1: the Km is 7 µM in series [1], 43.2 µM in series [2], 48.9 µM in series [3] and 119 µM in series [4].
